Results on 19 molecules are retold here after ChEMBL document CHEMBL1146030, “Identification of thieno[3,2-b]pyrroles as allosteric inhibitors of hepatitis C virus NS5B polymerase” (Bioorg Med Chem Lett, 2006).

In series [1] the test system is Hepatitis C virus. The series can be described thus: Inhibition of HCV RNA replication in Huh7 cells up to 100 uM. The series is classed as functional, organism-based. Conditions: Hepacivirus hominis; Huh-7.
The target in series [2] is RNA-directed RNA polymerase (Hepacivirus hominis, UniProt O39930). The series can be described thus: Inhibition of HCV BK NS5B deltaC55 RNA dependent RNA polymerase. Set-up: species or system Hepatitis C virus (isolate BK). In outline:
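Purified NS5B ΔC55 enzyme from HCV genotype BK strain, assayed with heterogeneous template RNA; IC50 determined with a modified literature protocol.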

The subject of series [3] is Hepatitis C virus. The series can be described thus: Inhibition of HCV RNA replication in Huh7 cells in presence of 10% fetal calf serum. In kind it is functional, organism-based, Hepacivirus hominis. To be noted: Huh-7.
The nature of series [4]: Partition coefficient, log D at pH 7.4. Conditions: octanol/water.

Active and inactive are the calls of the source. The calls are words filed in the database; no cut-off is given here.

Sequence of RNA-directed RNA polymerase (O39930 whole entry): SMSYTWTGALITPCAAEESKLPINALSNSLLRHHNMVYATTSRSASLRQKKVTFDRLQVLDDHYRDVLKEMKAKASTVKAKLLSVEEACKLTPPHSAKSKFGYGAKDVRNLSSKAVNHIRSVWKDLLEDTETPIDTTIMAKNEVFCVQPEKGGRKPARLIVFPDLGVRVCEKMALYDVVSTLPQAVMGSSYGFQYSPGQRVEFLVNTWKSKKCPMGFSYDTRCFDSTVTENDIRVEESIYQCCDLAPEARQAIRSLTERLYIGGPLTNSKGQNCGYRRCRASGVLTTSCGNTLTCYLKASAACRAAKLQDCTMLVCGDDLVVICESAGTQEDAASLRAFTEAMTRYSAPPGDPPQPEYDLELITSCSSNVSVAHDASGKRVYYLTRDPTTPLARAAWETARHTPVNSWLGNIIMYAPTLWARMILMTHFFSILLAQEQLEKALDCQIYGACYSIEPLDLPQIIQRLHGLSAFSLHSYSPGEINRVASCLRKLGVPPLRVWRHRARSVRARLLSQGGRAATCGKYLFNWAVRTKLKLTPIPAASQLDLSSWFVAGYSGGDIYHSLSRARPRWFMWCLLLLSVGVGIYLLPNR

For the molecule `O=C(O)c1cc2nc(-c3ccccc3)n(C3CCCCC3)c2s1`, the result in the series with Hepatitis C virus [1] was inactive. Moreover, inhibition in series [2] was half-maximal at 17.2 µM (IC50).

Take `O=C(O)c1cc2c(C3CCCCC3)c(-c3ccccc3)[nH]c2s1`: in the series with Hepatitis C virus [3], the half-maximal effective concentration (EC50) – broadly, the midpoint of the concentration-response curve – is 19.5 µM. Further, 0.12 µM corresponded to half-maximal inhibition in series [2] (IC50).

`COc1ccc(-c2nc(/C=C/C(=O)O)cn2C2CCCCC2)cc1`: the outcome in the series on Hepatitis C virus [1] was inactive. Moreover, in series [2], it took 77.3 µM to reach half-maximal inhibition (IC50).

Turning to `O=C(O)c1ccc2cc(C3CCCCC3)c(-c3ccccc3)nc2c1`, the outcome in the series with Hepatitis C virus [1] was inactive. Further, in series [2], the IC50 (as a rule, the concentration that inhibits the measured activity by half) is above 50 µM.

On to `CN(C)C(=O)Cn1c(-c2ccccc2)c(C2CCCCC2)c2cc(C(=O)O)sc21`, for which the EC50 in the series on Hepatitis C virus [3] was 9.5 µM. In series [2], this molecule showed an IC50 of 0.23 µM.

As for `O=C(O)c1ccc2c(C3CCCCC3)c(-c3ccccc3)cn2c1`, in the series with Hepatitis C virus [1], the outcome was inactive. The same molecule had a half-inhibitory concentration (IC50) in series [2] of 0.094 µM.

Consider `O=C(O)c1ccc2c(c1)nc(-c1ccccc1)n2C1CCCCC1`, for which the concentration giving a half-maximal response (EC50) in the series on Hepatitis C virus [3] is above 50 µM. The molecule further showed an IC50 in series [2] of 6.5 µM.

As to `CN(C)C(=O)Cn1c(-c2ccccc2)c(C2CCCCC2)c2sc(C(=O)O)cc21`, the 50% effective concentration (EC50) in the series with Hepatitis C virus [3] stood at 2.9 µM. In series [2], this molecule registered an IC50 of 0.058 µM.

As to `O=C(O)c1cc2nc(-c3ccccc3)n(C3CCCCC3)c2[nH]1`, the result with Hepatitis C virus [1] was inactive. This molecule also gave an IC50 in series [2] above 50 µM.

As to `O=C(O)c1ccc2c(C3CCCCC3)c(-c3ccccc3)[nH]c2n1`, the logD (as a rule, lipophilicity at a set pH, counting ionised and neutral species) in series [4] turned out to be 3.3. Further, in the series on Hepatitis C virus [3], the concentration giving a half-maximal response (EC50) is 16.8 µM. Further, the IC50 in series [2] is 0.15 µM.

For `O=C(O)c1ccc2c(C3CCCCC3)c(-c3ccccc3)[nH]c2c1`, in the series on Hepatitis C virus [3], the EC50 came out at 6.7 µM.

In turn, `CN(C)C(=O)Cn1c(-c2ccccc2)c(C2CCCCC2)c2ncc(C(=O)O)cc21` returned a log distribution coefficient (logD) in series [4] of 0.8. Moreover, the 50% effective concentration (EC50) with Hepatitis C virus [3] was above 50 µM. The molecule also returned a half-maximal inhibitory concentration (IC50) in series [2] of 2.2 µM.

On to `O=C(O)c1c[nH]c2c(C3CCCCC3)c(-c3ccccc3)nc-2c1`, for which, in series [4], the logD was found to be 2.5. Besides, the EC50 with Hepatitis C virus [3] is 48.2 µM. Moreover, in series [2], the half-inhibitory concentration (IC50) was 1.9 µM.

The molecule `CN(C)C(=O)Cn1c(-c2ccccc2)c(C2CCCCC2)c2ccc(C(=O)O)nc21` came in with a pH-dependent lipophilicity (logD) in series [4] of 1.1. The half-maximal effective concentration (EC50) in the series with Hepatitis C virus [3] amounted to 9.8 µM. The IC50 in series [2] was 0.32 µM.

With `O=C(O)c1cc2c(nc(-c3ccccc3)n2C2CCCCC2)s1`, the outcome with Hepatitis C virus [1] was inactive. The IC50 in series [2] turned out to be 13.8 µM.

For `O=C(O)c1cc2[nH]c(-c3ccccc3)c(C3CCCCC3)c2s1`, the pH-dependent lipophilicity (logD) in series [4] turned out to be 3.4. Also, the EC50 in the series with Hepatitis C virus [3] was 11.2 µM. Inhibition in series [2] was half-maximal at 0.066 µM (IC50).

For the molecule `O=C(O)c1ccc2nc(-c3ccccc3)c(C3CCCCC3)cc2c1`, the result in the series on Hepatitis C virus [1] was inactive. Also, the IC50 in series [2] worked out at 4.8 µM.

As to `O=C(O)c1ccc2c(C3CCCCC3)c(-c3ccccc3)n(CC(=O)N3CCOCC3)c2c1`, the EC50 in the series with Hepatitis C virus [3] is 0.8 µM.

`COc1ccc(-c2nc3cc(C(=O)O)ccc3n2C2CCCCC2)cc1`: the EC50 in the series on Hepatitis C virus [3] is above 50 µM. In series [2], this molecule displayed a half-inhibitory concentration (IC50) of 11.2 µM.
